PMC7935786 (Cancer Science, 2021)
Values joined by “and” are separate entries in the source; they are usually repeats but may differ in a detail not shown here. Identical values can stand only once. “Also recorded” adds a separate entry of the source.

Tested on: Japanese patients with relapsed or refractory B‐NHL
Assay: Phase I study: safety, adverse events and DLT
Format: in vivo, human
In short: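 Patients received 800 mg orally once in a 4-day cycle 0, then 800 mg BID in 28-day cycles; reduction to 600 then 400 mg BID permitted. AEs graded by CTCAE v4.03, with hematology, chemistry, urinalysis, vital signs, 12-lead ECG and LVEF by echo/MUGA. DLT assessed over cycles 0–1 in patients completing both with ≥75% cycle-1 compliance, or having DLT. Safety set: ≥1 dose.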

## CCN(c1cc(-c2ccc(CN3CCOCC3)cc2)cc(C(=O)NCc2c(C)cc(C)[nH]c2=O)c1C)C1CCOCC1 [Tazemetostat]
800 mg BID, n = 7
  Dysgeusia, treatment‐related TEAEs, Grade ≥3: 0 (0.0) patients (%)
  Dysgeusia, treatment‐related TEAEs, all grades: 3 (42.9) patients (%)
  Fatigue, all TEAEs, Grade ≥3: 1 (14.3) patients (%)
  Fatigue, all TEAEs, all grades: 2 (28.6) patients (%)
  Fatigue, treatment‐related TEAEs, Grade ≥3: 1 (14.3) patients (%)
  Fatigue, treatment‐related TEAEs, all grades: 2 (28.6) patients (%)
  Insomnia, all TEAEs, Grade ≥3: 0 (0.0) patients (%)
  Insomnia, all TEAEs, all grades: 2 (28.6) patients (%)
  Insomnia, treatment‐related TEAEs, Grade ≥3: 0 (0.0) patients (%)
  Insomnia, treatment‐related TEAEs, all grades: 1 (14.3) patients (%)
  Leukopenia, all TEAEs, Grade ≥3: 1 (14.3) patients (%)
  Leukopenia, all TEAEs, all grades: 2 (28.6) patients (%)
  Leukopenia, treatment‐related TEAEs, Grade ≥3: 0 (0.0) patients (%)
  Leukopenia, treatment‐related TEAEs, all grades: 1 (14.3) patients (%)
  Muscle spasms, all TEAEs, Grade ≥3: 0 (0.0) patients (%)
  Muscle spasms, all TEAEs, all grades: 2 (28.6) patients (%)
  Muscle spasms, treatment‐related TEAEs, Grade ≥3: 0 (0.0) patients (%)
  Muscle spasms, treatment‐related TEAEs, all grades: 2 (28.6) patients (%)
  Nasopharyngitis, all TEAEs, Grade ≥3: 0 (0.0) patients (%)
  Nasopharyngitis, all TEAEs, all grades: 5 (71.4) patients (%)
  Nasopharyngitis, treatment‐related TEAEs, Grade ≥3: 0 (0.0) patients (%)
  Nasopharyngitis, treatment‐related TEAEs, all grades: 0 (0.0) patients (%)
  Neutropenia, all TEAEs, Grade ≥3: 1 (14.3) patients (%)
  Neutropenia, all TEAEs, all grades: 2 (28.6) patients (%)
  Neutropenia, treatment‐related TEAEs, Grade ≥3: 0 (0.0) patients (%)
  Neutropenia, treatment‐related TEAEs, all grades: 1 (14.3) patients (%)
  Rash, all TEAEs, Grade ≥3: 0 (0.0) patients (%)
  Rash, all TEAEs, all grades: 2 (28.6) patients (%)
  Rash, treatment‐related TEAEs, Grade ≥3: 0 (0.0) patients (%)
  Rash, treatment‐related TEAEs, all grades: 2 (28.6) patients (%)
  Stomatitis, all TEAEs, Grade ≥3: 0 (0.0) patients (%)
  Stomatitis, all TEAEs, all grades: 2 (28.6) patients (%)
  Stomatitis, treatment‐related TEAEs, Grade ≥3: 0 (0.0) patients (%)
  Stomatitis, treatment‐related TEAEs, all grades: 2 (28.6) patients (%)
  Thrombocytopenia, all TEAEs, Grade ≥3: 2 (28.6) patients (%)
  Thrombocytopenia, all TEAEs, all grades: 3 (42.9) patients (%)
  Thrombocytopenia, treatment‐related TEAEs, Grade ≥3: 2 (28.6) patients (%)
  Thrombocytopenia, treatment‐related TEAEs, all grades: 3 (42.9) patients (%)
Cycles 0 and 1, six evaluable patients, 800 mg BID
  dose‐limiting toxicity (DLT): No DLTs; also recorded: did not observe any DLT
N = 7
  AE anemia: 29%
  AE constipation: 42.9%
  AE dry skin: 29%
  AE dysgeusia: 42.9% and 43%
  AE fatigue: 29%
  AE leading to dose reduction: 14.3%
  AE nasopharyngitis: 71.4%
  AE rash: 29%
  AE stomatitis: 29%
  AE thrombocytopenia: 42.9% and 43%
  AEs leading to dose interruption: 57.1%
  Grade 3 AE anemia: 14.3%
  Grade 3 AE fatigue: 14.3%
  Grade 3 AE hypophosphatemia: 14.3%
  Grade 3 AE increased γ‐glutamyltransferase: 14.3%
  Grade 3 AE leukopenia: 14.3%
  Grade 3 AE lymphopenia: 14.3%
  Grade 3 AE neutropenia: 14.3%
  Grade 3 AE squamous cell carcinoma of the tongue: 14.3%
  Grade 3 AE thrombocytopenia: 28.6%
  Grade 3 or higher AEs: 57.1%
  Grade 4 AE increased levels of blood triglycerides: 14.3%
  Grade 4 AE intestinal perforation: 14.3%
  TR‐AE dysgeusia: 42.9%
  TR‐AE thrombocytopenia: 42.9%
  grade 2 peripheral neuropathy, leading to drug dose reduction: 14.3%
  patients having at least one TR‐AE: 85.7%
  patients who died or had AEs resulting in death: None
  patients who experienced at least one AE: seven
  treatment‐related serious AEs: No treatment‐related serious AEs
N = 7, intestinal perforation and squamous cell carcinoma of the tongue
  Serious AEs: 28.6%
N = 7, listed as tazemetostat
  treatment‐related serious AEs: both assessed as not related to study drug; also recorded: No treatment‐related SAEs
N = 7, section 3.2
  patients who received a reduction in the tazemetostat dose: 14.3%
One patient
  time to first dose reduction: 4.9 months
